Source: PubChem (Johns Hopkins Ion Channel Center)
A selection: hits, their analogues and other compounds. The true share with any hit is near 3.5%.
MrgX1 antag – antagonists of human MrgX1 receptor, primary screen, HEK293 cells, Fluo-4 calcium flux | Mas-related G-protein coupled receptor member X1 (Homo sapiens), Q96LB2 | BAM8-22 antagonism; active compounds read low | B-score at 10 µM | 1.3% of 310,000 active | AID 588676, 2011;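 active = calcium-response B-score plate-corrected more than 3 library SD below zero, starting fluorescence within 5 deviations, no agonist response on first addition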;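 also: peak minus trough fluorescence over baseline after final BAM8-22 challenge near maximal dose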
Target sequence (Q96LB2 whole entry, looked up): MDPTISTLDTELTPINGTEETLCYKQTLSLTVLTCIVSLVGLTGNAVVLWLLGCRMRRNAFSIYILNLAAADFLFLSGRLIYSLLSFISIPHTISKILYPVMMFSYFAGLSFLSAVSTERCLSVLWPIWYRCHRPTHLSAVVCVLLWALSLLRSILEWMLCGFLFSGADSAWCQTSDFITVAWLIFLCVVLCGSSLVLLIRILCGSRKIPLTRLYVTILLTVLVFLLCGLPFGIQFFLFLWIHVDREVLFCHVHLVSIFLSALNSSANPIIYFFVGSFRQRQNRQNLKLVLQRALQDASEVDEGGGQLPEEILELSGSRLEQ
MrgX1 allo act – positive allosteric modulators of MrgX1, primary screen, HEK293 cells, Fluo-4 calcium flux; B-score at 10 µM; FDSS; active compounds read high; 0.63% of 310,000 active; Mas-related G-protein coupled receptor member X1 (Homo sapiens), Q96LB2;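 active = plate-corrected calcium response at least 3 library SD above typical, normal starting fluorescence, not activating the receptor alone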;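 also: compound read alongside a low EC10 to EC30 dose of BAM8-22 agonist; peak minus trough fluorescence over baseline measured at the second addition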
MrgX1 ag – agonists of human MrgX1 receptor, primary screen, HEK293 cells, Fluo-4 calcium flux; Mas-related G-protein coupled receptor member X1 (Homo sapiens), Q96LB2; Fluo-4 calcium fluorescence, agonist mode; active compounds read high; B-score at 10 µM; 0.44% of 310,000 active;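 active = calcium response B-score plate-corrected fluorescence ratio at least 3 library SD, with starting fluorescence B-score inside 5 SD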
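Test system: HEK293 cells stably expressing human MrgX1 receptor; amount: 15,000 cells per well; doses: compound delivered in addition one of three; times: overnight plating before 1 h dye loading; detection: Fluo-4 NW calcium-flux fluorescence, kinetic read; read-out basis: B-scored fluorescence response ratio; controls: positive and negative controls per plate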
RGS4 pot – RGS4 potentiators or activators, primary screen, cell-based, HEK293 M3R inducible RGS4, calcium flux; carbachol calcium flux Fluo4; active compounds read low; B-score at 10 µM; 0.92% of 310,000 active; AID 463111, 2010;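 active = B-score of the integrated calcium signal more than 4 SD below the library mean, with starting fluorescence not abnormally high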;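 also: negative B-score means reduced calcium response which marks RGS4 activation or potentiation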
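System: HEK293 FlpIn-TREx cells, stable M3R, doxycycline-inducible RGS4. Timing: overnight RGS4 induction, 30 min dye load 37 °C, 20 min compound RT. Also added: carbachol, ECmax concentration. Measured by: Fluo4 fluorescence kinetic imaging of calcium. Evaluation: integrated calcium ratio converted to B score.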
RGS4 inh – RGS4 inhibitors, primary screen, cell-based, HEK293 M3R inducible RGS4, calcium flux. Regulator of G-protein signaling 4 (Homo sapiens), P49798. Fluo-4 calcium flux; active compounds read high; triggered by carbachol at its EC20. B-score at 10 µM. 0.45% of 310,000 active. AID 463165, 2010;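 active = B-score, a plate-corrected calcium signal, over three deviations above library mean, with baseline fluorescence within five deviations of library mean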;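 also: RGS4 expression induced by doxycycline in cells with stable M3 receptor; B-score is computed from the integrated fluorescence ratio over baseline after carbachol; higher B-score means a larger calcium signal and so more RGS4 inhibition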
Numbers stand for hits; – = inactive; · = not tested or not shown.

SMILES	MrgX1 antag	MrgX1 allo act	MrgX1 ag	RGS4 pot	RGS4 inh
O=C(O)[C@@H]1Cc2ccccc2N1	–	–	–	–	–
CCN(CC)c1ccc(NC(=O)c2ccc3c(c2)c(C)c(C)n3C)cc1	–	–	–	–	–
CN1C(=O)/C(=C/c2ccccc2OCc2cccc(F)c2)N(C)C1=S	–	–	–	-9.9	–
CCCn1cc(CN2CCC(Oc3ccc(C(=O)N4CCCC4)cc3)CC2)c(C)n1	–	–	–	–	–
Cc1cc(/C=C2\SC(=S)N(Cc3ccco3)C2=O)c(C)n1-c1ccccc1	-4.5	–	–	–	–
CN(CCCNC(=O)CCC(=O)N1CCOc2ccccc21)Cc1ccccc1	–	–	–	–	–
COc1cccc(C(=O)N/N=C2\SCC(=O)N2Cc2ccc3c(c2)OCO3)c1	-5.64	–	–	–	–
OCCCNCc1ccc(N(c2ccccc2)c2ccccc2)cc1	–	–	–	-7.3	–
Cc1cc(C(F)(F)F)c(C#N)c(Sc2ccccc2)n1	–	9.6	–	–	–
Cc1nnc2ccc(-c3cccc(NS(=O)(=O)c4ccccc4[N+](=O)[O-])c3)nn12	–	–	29.2	–	–
COC(=O)c1cc(=O)n2c(-c3ccccc3)csc2n1	–	–	–	–	–
Clc1ccc(-c2nnsc2SCc2ccccc2)cc1	–	–	–	–	–
O=C(c1ccco1)N1CCN(Cc2cc(=O)c(OCc3ccccc3)co2)CC1	-5.3	–	–	–	–
CCOc1ccc(-c2cc(C(=O)Nc3ccc4c(c3)OCCO4)c3ccccc3n2)cc1	–	–	–	-7.56	–
Cc1cc2nc(-c3ccc(SCC(=O)Nc4ccc(S(=O)(=O)N5CCCC5)cc4)nc3)[nH]c2cc1C	–	–	–	–	–
CCOc1ccc(/C=N/OCC(=O)NCc2ccc3c(c2)OCO3)cc1OC	-5.92	–	–	–	–
Cc1ccc(N=C(NOCc2ccc(Cl)cc2Cl)c2nonc2N)c(C)c1	–	–	–	-7.6	–
CCn1cc(C2C(C(=O)Nc3ccc(Br)cn3)=C(C)NC3=C2C(=O)CCC3)c(C)n1 (centres undefined)	–	–	–	–	–
Cc1cc2[nH]c(=O)c(=O)[nH]c2cc1S(=O)(=O)N1CCC(C)CC1	–	–	–	–	–
Cc1c(CCOC(=O)c2cccc([N+](=O)[O-])c2)sc[n+]1CC(=O)c1ccccc1	–	–	–	–	–
CC(C)C1C(C#N)=C(N)Oc2n[nH]c(C(C)(C)C)c21 (centres undefined)	–	–	–	·	·
CCOC(=O)C1CCN(c2c(NCCN(CC)c3ccccc3)c(=O)c2=O)CC1	–	9.96	–	–	–
CN(C(=O)c1ccc2c(c1)SC1=NS(=O)(=O)CCN12)C(c1ccccc1)c1ccccc1	–	–	–	–	–
CCOc1ccc(C(=O)C(CCC(CN(C)C)C(=O)c2ccc(OCC)cc2)CN(C)C)cc1 (centres undefined)	·	·	·	-8	–
CC(C)(C)c1ccc(Cn2nnc3c(=O)[nH]c(C4CCCN(C(=O)Cc5cccs5)C4)nc32)cc1 (centres undefined)	–	–	–	–	–
SMILES	MrgX1 antag	MrgX1 allo act	MrgX1 ag	RGS4 pot	RGS4 inh
O=C(CN1C(=O)S/C(=C/c2ccc(N3CCOCC3)cc2)C1=O)N1CCOCC1	–	–	–	-7.2	–
Cc1ccc(-n2nc3c(SCCN4CCOCC4)nnc(C)c3c2C)cc1	–	–	–	–	–
CCOc1ccc(CSC(=N)N)cc1[N+](=O)[O-]	–	–	45.6	–	–
O=C(NNC(=O)c1cc(Cl)ccc1O)c1cccc(S(=O)(=O)N2CCOCC2)c1	-4.85	–	–	–	–
CCOc1ccc(S(=O)(=O)N2CCC(C(=O)N3CCN(c4ccccc4F)CC3)CC2)cc1C	–	–	–	-7.2	–
O=C(O)C1CC=CCC1C(=O)NCc1ccc2c(c1)OCO2 (centres undefined)	–	–	–	–	–
COc1ccc(-n2cc(-c3ccccc3)c3c(N4CC(C)OC(C)C4)ncnc32)cc1 (centres undefined)	–	–	–	-7.04	–
Cc1cccc(NC(=O)C2C3CCCCC32)c1 (centres undefined)	–	–	–	–	–
